The nature of series [1]: (§1) Cytotoxicity against human CEM cells. The class given is cell-based, CCRF-CEM. The settings on record: CEM cells. Summed up: (§2)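 Wild-type CEM cells exposed to test compound dilutions. Value reported as 50% cytotoxic concentration.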
In series [2] the test system is Human immunodeficiency virus 2. As to the kind of experiment: Antiviral activity against HIV2 ROD in thymidine kinase deficient human CEM cells. It counts as functional, organism-based, CCRF-CEM. Summed up: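 Thymidine kinase-deficient CEM/TK⁻ cells at 4 × 10⁵ cells/mL infected with HIV-2 ROD at ~100 CCID₅₀/mL, then mixed 1:1 with compound dilutions. Microscopic scoring of giant cell formation at 4-5 days. EC50 is the mean of two to three independent experiments.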

Series [3] in a line: Stability in 25 mM phosphate buffer assessed as hydrolysis half life at pH 7.3. Conditions: for half-life: phosphate buffer; for t1/2: buffer. It counts as physicochemical.
Series [4] has as its system Human immunodeficiency virus 2. As to the kind of experiment: Antiviral activity against HIV2 ROD in human CEM cells. The class given is functional, organism-based, CCRF-CEM. Summed up:
(§3)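 CEM/0 cells at 4 × 10⁵ cells/mL infected with HIV-1 or HIV-2 (ROD, stocks from infected MT-4 supernatants) at ~100 CCID₅₀/mL, mixed 1:1 with serial compound dilutions. Giant cell formation scored microscopically after 4-5 days.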

A short description of series [5]: (§4) Stability in human CEM cell extract assessed as hydrolysis half life at pH 6.9. Conditions: CEM cell extract. The class given is ADME, CCRF-CEM.
For series [6], the system named is Human immunodeficiency virus 1. In words: Antiviral activity against HIV1 in human CEM cells. It counts as functional, organism-based. The settings on record: Human immunodeficiency virus 1, CCRF-CEM. Summed up: as §3
The subject of series [7] is CCRF-CEM. Described as §1. The class given is cell-based. Conditions: ccrf-cem. In outline: as §2
The next series relates to Serum. As to the kind of experiment: Stability in human serum assessed as hydrolysis half life at pH 6.8. The class given is ADME, cell-free. Summed up: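 Human serum at 50%, diluted with phosphate buffered saline to pH 6.8. Triester conversion followed over time and hydrolysis half-life derived.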
The subject of series [8] is CCRF-CEM. The series is described as §4. The class given is ADME. The settings on record: ccrf-cem.
Setting [9] is: Human immunodeficiency virus 2, ROD, CCRF-CEM.

`COC(=O)[C@@H]1CCCN1C(=O)CCc1ccc2c(c1)COP(=O)(OC[C@@H]1C=C[C@H](n3cc(C)c(=O)[nH]c3=O)O1)O2` (some centres not stated) yielded a 50% cytotoxic concentration (CC50) in [1] of 182000 nM. Moreover, the concentration giving a half-maximal response (EC50) in series [2] (setting [9]) stood at 2800 nM; in series [4] (setting [9]), 1600 nM; in series [6], 1300 nM. For the same compound, the values for the half-life in series [3] and in series [5] were 7.9 h and 1.1 h, respectively.
In turn, `COC(=O)CNC(=O)CCc1ccc2c(c1)COP(=O)(OC[C@@H]1C=C[C@H](n3cc(C)c(=O)[nH]c3=O)O1)O2` (some centres not stated) showed a 50% cytotoxic concentration (CC50) in series [1] of 220000 nM. The concentration for a half-maximal effect (EC50) in series [2] (setting [9]) turned out to be 4000 nM; in [4] (setting [9]), 1600 nM; in series [6], 2000 nM. Besides, the figures for the half-life in [3] and in series [5] were 6.5 h and 4.5 h, respectively.
Consider `Cc1cn([C@H]2C=C[C@@H](COP3(=O)OCc4cc(CCC(=O)N[C@@H](C)C(=O)OCc5ccccc5)ccc4O3)O2)c(=O)[nH]c1=O` (stereo in doubt; form 3), for which, in the series with CCRF-CEM [7], the CC50 came out at 23000 nM. Moreover, the 50% effective concentration (EC50) in [2] (ccrf-cem) turned out to be 300 nM; in series [4] (setting [9]) it was 400 nM; in series [6], 300 nM. In addition, the half-life in [3] is 6.4 h.
For `Cc1cn([C@H]2C=C[C@@H](CO)O2)c(=O)[nH]c1=O` [STAVUDINE], the CC50 in [1] came to 234000 nM. Also, the concentration giving a half-maximal response (EC50) in series [2] (setting [9]) was determined as 47500 nM; in series [4] (setting [9]) it was 630 nM; in series [6], 480 nM.
Take `Cc1cn([C@H]2C=C[C@@H](COP3(=O)OCc4cc(CCC(=O)N[C@@H](C)C(=O)O)ccc4O3)O2)c(=O)[nH]c1=O` (some centres not stated): the CC50 in series [1] is 77000 nM. Besides, the concentration giving a half-maximal response (EC50) in series [2] (setting [9]) was 4100 nM; in series [4] (setting [9]) it was 400 nM; in series [6] it was 500 nM. For the same compound, the half-life is 12 h in [3] and 7 h in series [5].
In turn, `Cc1cn([C@H]2C=C[C@@H](COP3(=O)OCc4cc(CCC(=O)N[C@@H](C)C(=O)OCc5ccccc5)ccc4O3)O2)c(=O)[nH]c1=O` (stereo in doubt; form 2) returned a CC50 with CCRF-CEM [7] of 61000 nM. The t1/2 is 1.3 h with Serum and 8.8 h in series [3]. Moreover, the EC50 in [2] (ccrf-cem) is 1000 nM. In addition, in series [5], the half-life was 0.5 h.
Turning to `Cc1cn([C@H]2C=C[C@@H](COP3(=O)OCc4cc(CCC(=O)O)ccc4O3)O2)c(=O)[nH]c1=O` (some centres not stated), half-maximal cytotoxicity in [1] (CC50) was put at 74000 nM. Moreover, the results for the EC50 in series [2] (setting [9]), in series [4] (setting [9]) and in series [6] were 50000 nM, 800 nM and 140 nM, respectively. In addition, the half-life in series [3] was 13 h.
Compound `COC(=O)[C@@H](C)NC(=O)CCc1ccc2c(c1)COP(=O)(OC[C@@H]1C=C[C@H](n3cc(C)c(=O)[nH]c3=O)O1)O2` (some centres not stated) returned a half-maximal cytotoxic concentration (CC50) in [1] of 61000 nM. In addition, the EC50 turned out to be 4200 nM in [2] (setting [9]), 400 nM in [4] (setting [9]) and 400 nM in series [6]. The half-life in series [3] is 5 h; in series [5] it was 6.2 h.
As for `COC(=O)[C@H](C)NC(=O)CCc1ccc2c(c1)COP(=O)(OC[C@@H]1C=C[C@H](n3cc(C)c(=O)[nH]c3=O)O1)O2` (some centres not stated), it took 152000 nM to reach half-maximal cytotoxicity in series [1] (CC50). In addition, the concentration giving a half-maximal response (EC50) was 2500 nM in series [2] (setting [9]), 700 nM in [4] (setting [9]) and 800 nM in series [6]. In addition, the half-life in [3] is 6.4 h; in series [5], 1.1 h.
For `Cc1cn([C@H]2C=C[C@@H](COP3(=O)OCc4cc(CCC(=O)N[C@@H](C)C(=O)OCc5ccccc5)ccc4O3)O2)c(=O)[nH]c1=O` (stereo in doubt; form 1), the half-maximal cytotoxic concentration (CC50) in the series on CCRF-CEM [7] amounted to 48000 nM. Further, the t1/2 came out at 4.4 h in the series with Serum, 4.5 h in [3] and 0.5 h in the series on CCRF-CEM [8]. This compound also came in with a concentration for a half-maximal effect (EC50) in [4] (ccrf-cem) of 300 nM.
On to `Cc1cn([C@H]2C=C[C@@H](COP3(=O)OCc4cc(CCC(=O)N[C@@H](C)C(=O)OC(C)(C)C)ccc4O3)O2)c(=O)[nH]c1=O` (some centres not stated), for which the half-maximal cytotoxic concentration (CC50) in series [1] worked out at 53000 nM. For the same compound, the 50% effective concentration (EC50) in [2] (setting [9]) came out at 3800 nM; in [4] (setting [9]), 400 nM; in series [6], 300 nM. For the same compound, the half-life in series [3] was 5.7 h; in [5], 6.8 h.
`Cc1cn([C@H]2C=C[C@@H](COP3(=O)OCc4cc(CCC(=O)N5CCC[C@H]5C(=O)OCc5ccccc5)ccc4O3)O2)c(=O)[nH]c1=O` (some centres not stated) registered a half-maximal cytotoxic concentration (CC50) in series [1] of 46000 nM. Moreover, the EC50 in series [2] (setting [9]) was 21000 nM; in [4] (setting [9]) it was 1100 nM; in series [6], 700 nM. Also, the half-life is 6.1 h in series [3] and 0.4 h in series [5].
Consider `Cc1cn([C@H]2C=C[C@@H](COP3(=O)OCc4cc(CCC(=O)NCC(=O)OCc5ccccc5)ccc4O3)O2)c(=O)[nH]c1=O` (some centres not stated), for which the cytotoxic concentration (CC50) in series [1] was found to be 75000 nM. The concentration for a half-maximal effect (EC50) worked out at 400 nM in [2] (setting [9]), 470 nM in series [4] (setting [9]) and 310 nM in [6]. Moreover, the half-life in [3] is 6.2 h; in [5], 4.8 h.

For the origin of these results see ChEMBL document CHEMBL1140176, “Intracellular trapping of cycloSal-pronucleotides: modification of prodrugs with amino acid esters” (J Med Chem, 2008).
